ChEMBL document CHEMBL4196160, “Structure-Guided Design and Procognitive Assessment of a Potent and Selective Phosphodiesterase 2A Inhibitor” (ACS Med Chem Lett, 2018)
pIC50: −log10 of the molar value. Active and inactive are the calls of the source. No cut-off for these calls is given here.

Tests used:
[1] = Inhibition of rhesus monkey brain PDE2A3 expressed in human AD293 cells using FAM-labeled cAMP/cGMP as substrate incubated for 60 mins measured after 1 hr by IMAP based fluorescence polarization assay
[2] = Selectivity ratio of IC50 for human GST-tagged PDE9A2 expressed in insect cells to IC50 for rhesus monkey brain PDE2A3 expressed in human AD293 cells
[3] = Lipophilicity, log D of the compound by HPLC method; assay type: physicochemical
[4] = Selectivity ratio of IC50 for human GST-tagged PDE1A expressed in insect cells to IC50 for rhesus monkey brain PDE2A3 expressed in human AD293 cells
[5] = Selectivity ratio of IC50 for human GST-tagged PDE2A1 expressed in insect cells to IC50 for rhesus monkey brain PDE2A3 expressed in human AD293 cells
[6] = Selectivity ratio of IC50 for human GST-tagged PDE3A expressed in insect cells to IC50 for rhesus monkey brain PDE2A3 expressed in human AD293 cells
[7] = Selectivity ratio of IC50 for human GST-tagged PDE4A1A expressed in insect cells to IC50 for rhesus monkey brain PDE2A3 expressed in human AD293 cells
[8] = Selectivity ratio of IC50 for human GST-tagged PDE5A1 expressed in insect cells to IC50 for rhesus monkey brain PDE2A3 expressed in human AD293 cells
[9] = Selectivity ratio of IC50 for human GST-tagged PDE6C expressed in insect cells to IC50 for rhesus monkey brain PDE2A3 expressed in human AD293 cells
[10] = Selectivity ratio of IC50 for human GST-tagged PDE7A expressed in insect cells to IC50 for rhesus monkey brain PDE2A3 expressed in human AD293 cells
[11] = Selectivity ratio of IC50 for human GST-tagged PDE8A1 expressed in insect cells to IC50 for rhesus monkey brain PDE2A3 expressed in human AD293 cells
[12] = Selectivity ratio of IC50 for human GST-tagged PDE10A2 expressed in insect cells to IC50 for rhesus monkey brain PDE2A3 expressed in human AD293 cells
[13] = Selectivity ratio of IC50 for human GST-tagged PDE11A4 expressed in insect cells to IC50 for rhesus monkey brain PDE2A3 expressed in human AD293 cells
[14] = test system: P-gp; assay: Substrate activity at human P-gp assessed as efflux ratio; assay type: ADME; details: not told
[15] = test system: P-gp; assay: Substrate activity at rat P-gp assessed as efflux ratio; assay type: ADME; details: not told
[16] = test system: Rattus norvegicus; assay: Reversal of scopolamine-induced cognitive impairment in Wistar Hannover rat assessed as improvement in episodic memory at 1.8 mg/kg, ip administered 30 mins prior to testing by novel object recognition test; assay type: functional, organism-based
Procedure, shortened: (§1)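 Rats given vehicle or scopolamine, then exposed to two identical objects; one hour later exposed to one familiar and one novel object. Recognition memory scored as time spent exploring the novel versus the familiar object. Donepezil served as positive control.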

[17] = test system: Rhesus monkey; assay: Reversal of scopolamine-induced cognitive impairment in rhesus monkey assessed increase in novel object retrieval at 0.3 mg/kg by novel object recognition test; assay type: functional, organism-based; details: Macaca mulatta
Procedure, shortened: (§2)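 Rhesus monkeys impaired with scopolamine performed an object retrieval task. A food item was placed deep inside a clear box whose single open side was out of direct view. Each attempt was scored correct if the food was retrieved without touching a closed side. Read-out was percentage correct versus scopolamine alone, with donepezil as positive control.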

[18] = Oral bioavailability in rat; assay type: ADME, organism-based; details: in vivo
[19] = Protein binding in rat plasma; assay type: ADME, cell-free; details: read-out: PPB (converted)
[20] = Volume of distribution at steady state in rat; assay type: ADME, organism-based; details: in vivo, read-out: Vdss
[21] = Intrinsic clearance in human liver microsomes; assay type: ADME, microsome; details: read-out: CLH
[22] = Clearance in rat; assay type: ADME, organism-based; details: in vivo
[23] = Half life in rat; assay type: ADME, organism-based; details: in vivo
[24] = test system: P-gp; assay: Substrate activity at P-gp (unknown origin) assessed as apparent permeability; assay type: ADME; details: human, not told
[25] = Inhibition of CYP450 (unknown origin); assay type: ADME, Homo sapiens
[26] = test system: Rattus norvegicus; assay: Increase in cGMP levels in rat brain cytosolic fraction of cortical tissue at 3 to 30 mg/kg, po measured after 30 mins by ELISA; assay type: functional, organism-based
Procedure, shortened: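 Rats dosed orally at 3, 10 or 30 mg/kg; brain tissue harvested 30 min after dosing and frozen; cortical cGMP measured and compared with controls.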

[27] = test system: Rattus norvegicus; assay: Reversal of scopolamine-induced cognitive impairment in Wistar Hannover rat assessed as improvement in episodic memory at 0.1 to 1 mg/kg, po administered 30 mins prior to testing by novel object recognition test; assay type: functional, organism-based; procedure, shortened: as §1
[28] = Clearance in rhesus monkey; assay type: ADME, organism-based, Macaca mulatta; details: in vivo
[29] = Half life in rhesus monkey; assay type: ADME, organism-based, Macaca mulatta; details: in vivo
[30] = Volume of distribution at steady state in rhesus monkey; assay type: ADME, organism-based, Macaca mulatta; details: in vivo, read-out: Vdss
[31] = Oral bioavailability in rhesus monkey; assay type: ADME, organism-based, Macaca mulatta; details: in vivo
[32] = Protein binding in rhesus monkey plasma; assay type: ADME, cell-free, Macaca mulatta; details: read-out: PPB (converted)
[33] = test system: Rhesus monkey; assay: Reversal of scopolamine-induced cognitive impairment in rhesus monkey assessed increase in novel object retrieval administered orally 4 hrs prior to testing by novel object recognition test; assay type: functional, organism-based; details: Macaca mulatta; procedure, shortened: as §2
[34] = test system: Rhesus monkey; assay: Reversal of scopolamine-induced cognitive impairment in rhesus monkey assessed increase in novel object retrieval at 1 mg/kg administered orally 4 hrs prior to testing by novel object recognition test; assay type: functional, organism-based; details: Macaca mulatta; procedure, shortened: as §2

Structure (SMILES): Cc1nc2c(c(CO)nn2[C@@H](C)c2ccc(C(F)(F)F)c(F)c2)c(=O)[nH]1
- pIC50 [1]: 8.89
- Ratio IC50 [2]: 950

Structure (SMILES): C[C@@H](c1ccc(C(F)(F)F)cc1)n1nc(CC(F)(F)F)c2c(=O)[nH]c(O)nc21
- pIC50 [1]: 9.02
- logD [3]: 1.8
- Ratio IC50 [4]: > 12000
- Ratio IC50 [5]: > 12000
- Ratio IC50 [6]: > 12000
- Ratio IC50 [7]: > 12000
- Ratio IC50 [8]: > 12000
- Ratio IC50 [9]: > 12000
- Ratio IC50 [10]: > 12000
- Ratio IC50 [11]: > 12000
- Ratio IC50 [2]: > 12000
- Ratio IC50 [12]: > 12000
- Ratio IC50 [13]: > 12000
- efflux ratio [14]: 4.8
- efflux ratio [15]: 19

Structure (SMILES): Cc1nc2c(c(C)nn2[C@@H](C)c2ccc(C(F)(F)F)cc2)c(=O)[nH]1
- pIC50 [1]: 7.64
- logD [3]: 2.7
- Ratio IC50 [4]: 0 to 100
- Ratio IC50 [6]: 0 to 100
- Ratio IC50 [7]: 101 to 500
- Ratio IC50 [8]: 101 to 500
- Ratio IC50 [9]: > 500
- Ratio IC50 [10]: > 500
- Ratio IC50 [11]: > 500
- Ratio IC50 [2]: 4
- Ratio IC50 [12]: 101 to 500
- Ratio IC50 [13]: 101 to 500

Structure (SMILES): COc1ccc(Cc2nc3c(c(CO)nn3[C@@H](C)c3ccc(C(F)(F)F)cc3)c(=O)[nH]2)cc1OC
- pIC50 [1]: 9.05
- efflux ratio [14]: 11
- efflux ratio [15]: 35

Structure (SMILES): COc1cc2c(cc1OC)C(=O)C(CC1CCN(Cc3ccccc3)CC1)C2 (stereo not given)
- Activity [16]: Active
- Activity [17]: Active

Structure (SMILES): C[C@@H](c1ccc(C(F)(F)F)cc1)n1nc(CF)c2c(=O)[nH]c(O)nc21
- pIC50 [1]: 8.70

Structure (SMILES): Cc1nc2c(c(CO)nn2[C@@H](C)c2ccc(C(F)(F)F)cc2)c(=O)[nH]1
- pIC50 [1]: 8.70
- logD [3]: 2.2 to 2.7
- Ratio IC50 [4]: > 500
- Ratio IC50 [5]: > 500
- Ratio IC50 [6]: > 500
- Ratio IC50 [7]: > 500
- Ratio IC50 [8]: > 500
- Ratio IC50 [9]: > 500
- Ratio IC50 [10]: > 500
- bioavailability [18]: 84%
- Ratio IC50 [11]: > 500
- fraction unbound [19]: 0.15
- Vd [20]: 1.4 L/kg
- Ratio IC50 [2]: 315
- Ratio IC50 [12]: > 500
- Ratio IC50 [13]: > 500
- CLint scaled [21]: < 0.372 L/h/kg
- clearance [22]: 0.336 L/h/kg
- half-life [23]: 2.9 h
- efflux ratio [14]: 1
- efflux ratio [15]: 3
- Papp [24]: 370 nm/s
- pIC50 [25]: < 4.30
- Activity [26]: Active
- Activity [27]: Active
- clearance [28]: 0.12 L/h/kg
- half-life [29]: 5.2 h
- Vd [30]: 0.88 L/kg
- bioavailability [31]: 100%
- fraction unbound [32]: 0.1
- Activity [33]: Dose-dependent effect
- Activity [34]: inactive

Structure (SMILES): C[C@@H](c1ccc(C(F)(F)F)cc1)n1nc(CO)c2c(=O)[nH]c(O)nc21
- pIC50 [1]: 7.85
- logD [3]: 1.1
- Ratio IC50 [4]: > 1000
- Ratio IC50 [5]: > 1000
- Ratio IC50 [6]: > 1000
- Ratio IC50 [7]: > 1000
- Ratio IC50 [8]: > 1000
- Ratio IC50 [9]: > 1000
- Ratio IC50 [10]: > 1000
- Ratio IC50 [11]: > 1000
- Ratio IC50 [2]: 1190
- Ratio IC50 [12]: > 1000
- Ratio IC50 [13]: > 1000
- efflux ratio [14]: 0.32
- efflux ratio [15]: 0.38
- Papp [24]: 410 nm/s

Structure (SMILES): Cc1nc2c(c(CO)nn2[C@H](c2ccc(C(F)(F)F)cc2)C(C)(C)C)c(=O)[nH]1
- pIC50 [1]: 8.05

Structure (SMILES): Cc1nc2c(c(CO)nn2[C@H](C)c2ccc(C(F)(F)F)cc2)c(=O)[nH]1
- pIC50 [1]: 6.67
